Assay results from ChEMBL document CHEMBL5579886, “Selective Degradation of MLK3 by a Novel CEP1347-VHL-02 PROTAC Compound Limits the Oncogenic Potential of TNBC” (J Med Chem, 2024).
Calls of active or inactive are those of the source. The rule behind the calls is not given here.

What was measured:
Type in all cases: cell-based
[1] = biological target: T1, von Hippel-Lindau disease tumor suppressor/Mitogen-activated protein kinase kinase kinase 11 (Homo sapiens, UniProt Q16584+P40337); assay: PROTAC activity at VHL/DOX-inducible MLK3 (unknown origin) overexpressed in human HCC1806 cells assessed as protein degradation at 0.25 to 1 uM measured after 24 hrs by immunoblot analysis; conditions: dose 0.25-1 µM
T1 sequence (P40337 whole entry, looked up): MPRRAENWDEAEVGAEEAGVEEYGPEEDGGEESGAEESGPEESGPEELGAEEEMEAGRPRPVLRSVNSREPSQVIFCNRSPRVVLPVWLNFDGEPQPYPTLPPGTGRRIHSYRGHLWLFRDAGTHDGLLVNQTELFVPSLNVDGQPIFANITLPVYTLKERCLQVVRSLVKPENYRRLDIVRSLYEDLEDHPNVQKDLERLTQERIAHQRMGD
T1 sequence (Q16584 whole entry, looked up): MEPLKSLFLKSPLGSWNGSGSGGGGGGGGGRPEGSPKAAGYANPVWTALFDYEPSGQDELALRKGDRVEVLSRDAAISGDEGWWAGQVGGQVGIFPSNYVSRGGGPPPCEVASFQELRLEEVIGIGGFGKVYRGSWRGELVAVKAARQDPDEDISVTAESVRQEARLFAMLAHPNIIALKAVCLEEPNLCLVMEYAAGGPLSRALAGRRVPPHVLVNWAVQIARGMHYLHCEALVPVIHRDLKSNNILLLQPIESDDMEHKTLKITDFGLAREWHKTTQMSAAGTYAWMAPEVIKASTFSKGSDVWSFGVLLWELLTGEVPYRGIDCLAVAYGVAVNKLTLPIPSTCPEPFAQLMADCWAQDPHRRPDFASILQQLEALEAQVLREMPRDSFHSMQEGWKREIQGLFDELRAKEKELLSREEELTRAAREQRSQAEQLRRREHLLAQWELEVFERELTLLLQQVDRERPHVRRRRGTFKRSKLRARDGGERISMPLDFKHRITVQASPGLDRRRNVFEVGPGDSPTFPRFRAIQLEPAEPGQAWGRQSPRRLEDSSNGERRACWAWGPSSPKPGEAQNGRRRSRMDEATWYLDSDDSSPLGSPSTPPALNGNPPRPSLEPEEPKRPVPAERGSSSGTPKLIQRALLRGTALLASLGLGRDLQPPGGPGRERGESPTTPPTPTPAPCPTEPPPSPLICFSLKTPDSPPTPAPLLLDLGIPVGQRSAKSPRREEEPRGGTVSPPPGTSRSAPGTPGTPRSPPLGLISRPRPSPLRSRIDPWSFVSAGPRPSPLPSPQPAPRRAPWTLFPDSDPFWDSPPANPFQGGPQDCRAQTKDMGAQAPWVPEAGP

[2] = biological target: T1, von Hippel-Lindau disease tumor suppressor/Mitogen-activated protein kinase kinase kinase 11; assay: PROTAC activity at VHL/MLK3 in human MCF7 cells assessed as protein degradation at 1 uM measured after 24 hrs by immunoblot analysis
How it was run: (§1)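 MCF-7 and MDA-MB-468 cells were treated for 24 h across 0.1–5 μM, with DMSO as control. MLK3 was immunoblotted and quantified as percent remaining versus concentration, from which DC50 and Dmax were derived.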

[3] = biological target: T1, von Hippel-Lindau disease tumor suppressor/Mitogen-activated protein kinase kinase kinase 11; assay: PROTAC activity at VHL/MLK3 in human MDA-MB-468 cells assessed as protein degradation at 1 uM measured after 24 hrs by immunoblot analysis; how it was run: as §1
[4] = biological target: Mitogen-activated protein kinase kinase kinase 11 (Homo sapiens) (UniProt Q16584); assay: Induction of degradation of DOX-inducible MLK3 (unknown origin) overexpressed in human MCF7 cells at 0.5 to 1 uM measured after 24 hrs by immunoblot analysis; conditions: dose 0.5-1 µM
Mitogen-activated protein kinase kinase kinase 11 (Homo sapiens), sequence (Q16584 whole entry, looked up): as above

[5] = biological target: Mitogen-activated protein kinase kinase kinase 11 (Homo sapiens) (UniProt Q16584); assay: Induction of degradation of DOX-inducible MLK3 (unknown origin) overexpressed in human MDA-MB-468 cells at 0.5 to 1 uM measured after 24 hrs by immunoblot analysis; conditions: dose 0.5-1 µM

| SMILES | Activity [1] | Activity [2] | Activity [3] | Activity [4] | Activity [5] |
| --- | --- | --- | --- | --- | --- |
| CCSCc1ccc2c(c1)c1c3c(c4c5cc(CSCC)ccc5n5c4c1n2[C@H]1C[C@](O)(C(=O)NCCOCCOCCOCC(=O)N[C@H](C(=O)N2C[C@@H](O)C[C@H]2C(=O)N[C@@H](C)c2ccc(-c4scnc4C)cc2)C(C)(C)C)[C@]5(C)O1)CNC3=O | inactive | inactive | inactive |  |  |
| CCSCc1ccc2c(c1)c1c3c(c4c5cc(CSCC)ccc5n5c4c1n2[C@H]1C[C@](O)(C(=O)OC)[C@]5(C)O1)CNC3=O |  |  |  | inactive | inactive |
